Experimental data published in ChEMBL document CHEMBL1128415 (J Med Chem, 1995).
“And” between values parts separate entries of the source, which are not always exact repeats. Equal entries are not always repeated.

Experiments:
[1] = biological target: T1, Angiotensin II receptor (AT-1) type-1 (Rattus norvegicus, UniProt P29089+P25095); test: Specific binding inhibition of [125I]AII to Angiotensin II receptor, type 1 in rat liver membrane; assay type: cell membranes
T1 sequence (P29089 whole entry): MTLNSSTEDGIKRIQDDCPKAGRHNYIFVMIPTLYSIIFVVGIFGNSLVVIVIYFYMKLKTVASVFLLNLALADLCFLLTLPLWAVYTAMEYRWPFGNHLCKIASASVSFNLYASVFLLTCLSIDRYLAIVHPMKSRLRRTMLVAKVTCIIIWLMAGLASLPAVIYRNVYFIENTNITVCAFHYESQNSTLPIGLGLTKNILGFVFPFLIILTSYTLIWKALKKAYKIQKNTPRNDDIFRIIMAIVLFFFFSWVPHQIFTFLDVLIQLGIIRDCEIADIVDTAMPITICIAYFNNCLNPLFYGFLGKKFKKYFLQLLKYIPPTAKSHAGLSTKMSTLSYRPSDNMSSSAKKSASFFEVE
T1 sequence (P25095 whole entry): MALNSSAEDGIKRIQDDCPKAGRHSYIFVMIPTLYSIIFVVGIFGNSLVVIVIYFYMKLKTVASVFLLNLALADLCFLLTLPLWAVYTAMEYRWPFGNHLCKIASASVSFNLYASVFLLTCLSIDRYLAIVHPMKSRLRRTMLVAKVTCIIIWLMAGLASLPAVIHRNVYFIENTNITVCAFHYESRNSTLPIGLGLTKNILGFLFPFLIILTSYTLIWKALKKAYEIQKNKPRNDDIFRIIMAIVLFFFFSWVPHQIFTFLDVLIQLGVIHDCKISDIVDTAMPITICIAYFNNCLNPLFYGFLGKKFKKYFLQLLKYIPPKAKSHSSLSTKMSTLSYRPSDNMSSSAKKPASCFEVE

[2] = biological target: T2, Angiotensin II receptor (AT-1) type-1 (Rattus norvegicus) (UniProt P29089+P25095); test: Inhibition of pressor response induced by infusion of angiotensin II in rats, administered perorally; assay type: functional
Procedure, shortened: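 Sprague-Dawley rats (n = 18-28) dosed by gastric tube in groups; vehicle water or water with 2 equiv NaOH; controls given water. At 50 min rats anaesthetised, pithed, ventilated, with carotid and jugular catheters. At 1 h post-dose AII 0.75 μg/kg iv given.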

[3] = biological target: T2, Angiotensin II receptor (AT-1) type-1 (Rattus norvegicus); test: Inhibition of pressor response induced by infusion of AII in rats when dose is administered intravenously; assay type: functional
Procedure, shortened: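 Normotensive Sprague-Dawley pithed rats (n = 4), BP recorded by carotid catheter. AII 0.75 μg/kg injected via jugular vein; three control responses taken. Each later AII challenge followed, by 5 min, an iv injection of antagonist at increasing doses, in water or water with 2 equiv NaOH.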

Rattus norvegicus = test: Effective dose to inhibit AII-induced pressor response in pithed rats, was determined in vivo after intraduodenal administration; settings: read-out: ID50 (the source's name)

| SMILES | IC50 [1] | ID50 [2] | ID50 [3] | ED50 (Rattus norvegicus) |
| --- | --- | --- | --- | --- |
| CCCNC(=O)NS(=O)(=O)c1ccccc1-c1ccc(Cn2c(CC)nc(SC)c2C(=O)O)cc1 | 1300 pM |  |  |  |
| CCCCOC(=O)NS(=O)(=O)c1ccccc1-c1ccc(Cn2c(CCCC)nc(SC)c2C(=O)O)cc1 | 100 pM | 0.6 mg/kg | 0.1 mg/kg |  |
| CCCCc1nc(SC)c(C(=O)OCC)n1Cc1ccc(-c2ccccc2S(=O)(=O)N(C)C(=O)NCCC)cc1 | 78000 pM |  |  |  |
| CCCCc1nc(SC)c(C(=O)OC(C)(C)C)n1Cc1ccc(-c2ccccc2S(=O)(=O)NC(=O)NCCC)cc1 | 600 pM |  | 0.1 mg/kg |  |
| CCCCc1nc(SCC(F)(F)C(F)(F)CO)c(C(=O)O)n1Cc1ccc(-c2ccccc2S(=O)(=O)NC(=O)NCCC)cc1 | 300 pM | 5.3 mg/kg | 0.83 mg/kg |  |
| CCCCc1nc(SC)c(C(=O)NCC(=O)OC)n1Cc1ccc(-c2ccccc2S(=O)(=O)NC(=O)NCCC)cc1 | 800 pM | 2.4 mg/kg | 0.05 mg/kg |  |
| CCCCc1nc(SC)c(C(=O)OCc2ccccc2)n1Cc1ccc(-c2ccccc2S(=O)(=O)NC(=O)NCCC)cc1 | 100 pM | 1.73 mg/kg | 0.2 mg/kg |  |
| CCCCc1nc(SC)c(C(=O)O)n1Cc1ccc(-c2ccccc2S(=O)(=O)NC(=O)OCC=C(C)C)cc1 | 1800 pM |  |  |  |
| CCCCc1nc(SC)c(C(N)=O)n1Cc1ccc(-c2ccccc2S(=O)(=O)NC(=O)NCCC)cc1 | 1000 pM | 2.83 mg/kg | 0.06 mg/kg |  |
| CCCCc1nc(SC)c(C(=O)NC)n1Cc1ccc(-c2ccccc2S(=O)(=O)NC(=O)NCCC)cc1 | 2100 pM | 4.86 mg/kg | 0.02 mg/kg |  |
| CCCCc1nc(SC)c(C(=O)O)n1Cc1ccc(-c2ccccc2S(=O)(=O)NC(=O)N(CC)CC)cc1 | 4700 pM |  |  |  |
| CCCCc1nc(SC)c(C(=O)O)n1Cc1ccc(-c2ccccc2S(=O)(=O)NC(=O)c2ccccc2)cc1 | 90 pM |  | 0.4 mg/kg |  |
| CCCCc1nc(SC)c(C(=O)O)n1Cc1ccc(-c2ccccc2S(=O)(=O)NS(=O)(=O)C(F)(F)F)cc1 | 800 pM |  | 1.45 mg/kg |  |
| CCCCc1nc([S+](C)[O-])c(C(=O)O)n1Cc1ccc(-c2ccccc2S(=O)(=O)NC(=O)NCCC)cc1 (stereo not given) | 3100 pM | > 10 mg/kg | 0.14 mg/kg |  |
| CCCCc1nc(SC)c(C(=O)O)n1Cc1ccc(-c2ccccc2S(=O)(=O)NC(C)=O)cc1 | 1000 pM | 2.02 mg/kg | 0.13 mg/kg |  |
| CCCCc1nc(SC)c(C(=O)O)n1Cc1ccc(-c2ccccc2S(=O)(=O)NC(=O)NCCC)cc1 | 300 pM | 0.7 mg/kg and 0.4 mg/kg | 0.11 mg/kg and 0.13 mg/kg |  |
| CCCCc1nc(SC)c(C(=O)OCC)n1Cc1ccc(-c2ccccc2S(=O)(=O)NC(=O)NCCC)cc1 | 400 pM | 1.13 mg/kg | 0.08 mg/kg |  |
| CCCCc1nc(SC)c(C(=O)O)n1Cc1ccc(-c2ccccc2S(=O)(=O)NC(=O)NCc2cccnc2)cc1 | 900 pM |  |  |  |
| CCCCNC(=O)NS(=O)(=O)c1ccccc1-c1ccc(Cn2c(CCCC)nc(SC)c2C(=O)O)cc1 |  | 0.21 mg/kg | 0.09 mg/kg |  |
| CCCNC(=O)NS(=O)(=O)c1ccccc1-c1ccc(Cn2c(C)nc(SC)c2C(=O)O)cc1 | 15000 pM |  |  |  |
| CCCCc1nc(SCSC)c(C(=O)O)n1Cc1ccc(-c2ccccc2S(=O)(=O)NC(=O)NCCC)cc1 | 200 pM | 2.75 mg/kg |  |  |
| CCCCc1nc(SC)c(C(=O)O)n1Cc1ccc(-c2ccccc2S(=O)(=O)NC(=O)OC)cc1 | 900 pM | 1.54 mg/kg | 0.1 mg/kg |  |
| CCCCc1nc(SCCCCOC(C)=O)c(C(=O)O)n1Cc1ccc(-c2ccccc2S(=O)(=O)NC(=O)NCCC)cc1 | 300 pM | > 10 mg/kg | 0.6 mg/kg |  |
| CCCCc1nc(SC)c(C(=O)O)n1Cc1ccc(-c2ccccc2S(=O)(=O)NC(=O)CCC)cc1 | 200 pM | 0.95 mg/kg | 0.06 mg/kg |  |
| CCCCc1nc(Sc2ccccc2)c(C(=O)O)n1Cc1ccc(-c2ccccc2S(=O)(=O)NC(=O)NCCC)cc1 | 300 pM | > 10 mg/kg | 0.67 mg/kg |  |
| CCCCc1nc(SC)cn1Cc1ccc(-c2ccccc2S(=O)(=O)NC(=O)NCCC)cc1 | 2600 pM | > 10 mg/kg | 0.7 mg/kg |  |

| SMILES | IC50 [1] | ID50 [2] | ID50 [3] | ED50 (Rattus norvegicus) |
| --- | --- | --- | --- | --- |
| CCCNC(=O)NS(=O)(=O)c1ccccc1-c1ccc(Cn2c(CCC)nc(SC)c2C(=O)O)cc1 | 200 pM |  |  |  |
| CCCCc1nc(SC)c(C(=O)O)n1Cc1ccc(-c2ccccc2S(=O)(=O)NC(=O)OCC(C)C)cc1 | 200 pM | 0.43 mg/kg | 0.15 mg/kg |  |
| CCCCc1nc(SCC(F)(F)F)c(C(=O)O)n1Cc1ccc(-c2ccccc2S(=O)(=O)NC(=O)NCCC)cc1 | 600 pM | 2.28 mg/kg | 0.8 mg/kg |  |
| CCCCc1nc(C(=O)O)c(SC)n1Cc1ccc(-c2ccccc2S(=O)(=O)NC(=O)NCCC)cc1 | 103000 pM |  |  |  |
| CCCCc1nc(SC)c(C(=O)NCC(=O)O)n1Cc1ccc(-c2ccccc2S(=O)(=O)NC(=O)NCCC)cc1 | 1500 pM | 3.55 mg/kg | 0.06 mg/kg |  |
| CCCCc1nc(Sc2cccs2)c(C(=O)O)n1Cc1ccc(-c2ccccc2S(=O)(=O)NC(=O)NCCC)cc1 | 200 pM |  | 2.01 mg/kg |  |
| CCCCc1nc(SCCCCO)c(C(=O)O)n1Cc1ccc(-c2ccccc2S(=O)(=O)NC(=O)NCCC)cc1 | 400 pM | 9.81 mg/kg | 0.12 mg/kg |  |
| CCCCc1nc(Cl)c(C(=O)O)n1Cc1ccc(-c2ccccc2S(=O)(=O)NC(=O)NCCC)cc1 | 1000 pM | 3.1 mg/kg | 0.16 mg/kg |  |
| CCCCc1nc(SC)c(C(=O)O)n1Cc1ccc(-c2ccccc2S(=O)(=O)NC(=O)Cc2ccccc2)cc1 | 80 pM | 1.75 mg/kg | 0.44 mg/kg |  |
| CCCCc1nc(SC)c(C(=O)O)n1Cc1ccc(-c2ccccc2S(N)(=O)=O)cc1 | 36000 pM | > 30 mg/kg | 5.6 mg/kg |  |
| CCCCc1nc(SC(F)F)c(C(=O)O)n1Cc1ccc(-c2ccccc2S(=O)(=O)NC(=O)NCCC)cc1 | 500 pM | 0.73 mg/kg | 0.07 mg/kg |  |
| CCCCc1nc(SC)c(C(=O)NS(=O)(=O)c2ccccc2)n1Cc1ccc(-c2ccccc2S(=O)(=O)NC(=O)NCCC)cc1 | 800 pM |  | 1.15 mg/kg |  |
| CCCCc1nc(S(C)(=O)=O)c(C(=O)O)n1Cc1ccc(-c2ccccc2S(=O)(=O)NC(=O)NCCC)cc1 | 3200 pM | > 10 mg/kg | 0.06 mg/kg |  |
| CCCCc1nc(SC(F)(F)F)c(C(=O)O)n1Cc1ccc(-c2ccccc2S(=O)(=O)NC(=O)NCCC)cc1 | 800 pM | 1.28 mg/kg | 0.11 mg/kg |  |
| CCCCc1nc(SC)c(C(=O)O)n1Cc1ccc(-c2ccccc2S(=O)(=O)NC(=O)OCC)cc1 | 900 pM | 0.38 mg/kg | 0.07 mg/kg |  |
| CCCCc1nc(SC)c(C(=O)O)n1Cc1ccc(-c2ccccc2C(=O)NC(=O)NCCC)cc1 | 114000 pM |  |  |  |
| CCCCc1nc(SC)c(C(=O)O)n1Cc1ccc(-c2ccccc2S(=O)(=O)NC(=O)NCC)cc1 |  | 1.12 mg/kg | 0.17 mg/kg |  |
| CCCCc1nc(SC)c(C(=O)O)n1Cc1ccc(-c2ccccc2S(=O)(=O)NC(=O)NC)cc1 |  | 4.94 mg/kg | 0.27 mg/kg |  |
| CCCCc1nc(SC)c(C(=O)NC(C)=O)n1Cc1ccc(-c2ccccc2S(=O)(=O)NC(=O)NCCC)cc1 | 1700 pM | 3.01 mg/kg | 0.09 mg/kg |  |
| CCCCc1nc(SCCCO)c(C(=O)O)n1Cc1ccc(-c2ccccc2S(=O)(=O)NC(=O)NCCC)cc1 | 200 pM | 5.74 mg/kg | 0.11 mg/kg |  |
| CCCCc1nc(SC)c(C(=O)O)n1Cc1ccc(-c2ccccc2S(=O)(=O)NS(=O)(=O)CC)cc1 | 1100 pM |  |  | > 1 mg/kg |
| C=CCNC(=O)NS(=O)(=O)c1ccccc1-c1ccc(Cn2c(CCCC)nc(SC)c2C(=O)O)cc1 | 1100 pM | 0.57 mg/kg | 0.11 mg/kg |  |
| CCCNC(=O)NS(=O)(=O)c1ccccc1-c1ccc(Cn2c(C3CC3)nc(SC)c2C(=O)O)cc1 | 7700 pM |  |  |  |
| CCCCc1nc(SC)c(C(=O)NC(C(=O)O)C(C)CC)n1Cc1ccc(-c2ccccc2S(=O)(=O)NC(=O)NCCC)cc1 (stereo not given) | 300 pM | 2.11 mg/kg | 0.37 mg/kg |  |
| CCCCc1nc(SC)c(C(=O)O)n1Cc1ccc(-c2ccccc2S(=O)(=O)/N=C(/S)NCCC)cc1 | 2100 pM |  | 1.15 mg/kg |  |
| CCCCc1nc(SC)c(CO)n1Cc1ccc(-c2ccccc2S(=O)(=O)NC(=O)NCCC)cc1 | 4500 pM | > 10 mg/kg | 0.21 mg/kg |  |
